# Source: PubChem (several laboratories)
# In the library only some 2.9% were active in any assay of this set; here they are far more common.
# M18AAP inhibitor: blocks P. falciparum M18 aspartyl aminopeptidase. AID 1822. recombinant PfM18AAP, H-Glu-NHMec fluorogenic cleavage. inhibition, % at 7.35 µM. actives 1.2% (n = 290,000);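 active = inhibition above the campaign mean inhibition over all tested compounds plus 3 SD, cut at about 28% in these data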;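 also: 0% = plate median of test compound wells and 100% = 2 mM ZnCl2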
# Apaf1 inhib: human Apaf-1 inhibition | actives 0.71% (n = 330,000) | inhibition, % at 20 µM | O14727 | reconstituted apoptosome caspase-3 activity, DEVD-Rh110 fluorescence; active = inhibition of at least 40% at 20 µM;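 also: plate controls were DMSO wells for no effect and DEVD-CHO caspase inhibitor wells for full effect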
#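 Material: biochemical Apaf-1 apoptosome reconstitution. Medium: Hepes buffer, pH 7.5. Also added: cytochrome c activation, bis-DEVD rhodamine 110 substrate. Timing: 30 min compound preincubation, 50 min activation, room temperature. Measured by: rhodamine 110 fluorescence at Ex 480/Em 540 nm.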
# PfGluPho inh: PfG6PD (Plasmodium falciparum) enzyme inhibition | PfGluPho enzyme, NADPH resazurin-diaphorase fluorescence | inhibition, % at 20 µM | actives 0.78% (n = 350,000) | AID 504690;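 active = inhibition reaching at least a set limit at 20 µM in the primary screen, cut at about 59% in these data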;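 also: 0% = DMSO wells with substrate and 100% = DMSO wells lacking glucose-6-phosphate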
# UBC13 polyUb: human UBC13 polyubiquitination inhibition; inhibition, % at 20 µM; actives 0.47% (n = 330,000); P61088; UBC13 polyubiquitin chain formation, TR-FRET; AID 485273; in the data active = inhibition above about 45%, passing the limit was not always enough
# Target sequence (P61088 whole entry, looked up): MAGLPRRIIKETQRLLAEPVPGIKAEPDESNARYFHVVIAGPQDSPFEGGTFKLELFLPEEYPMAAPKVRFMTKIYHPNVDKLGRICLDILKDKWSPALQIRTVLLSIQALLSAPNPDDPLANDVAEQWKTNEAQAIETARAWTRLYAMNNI
# EBNA-1 inh: blocks EBNA-1 binding to DNA | inhibition, % at 14.8 µM | EBNA-1 DNA binding, fluorescence polarization | actives 0.34% (n = 300,000); in the data active = inhibition above about 28%
# ZTA counter: counter-screen for EBNA-1 inhibitors: inhibitors of Epstein-Barr virus ZTA. AID 2234. ZTA-DNA binding, fluorescence polarization. actives 0.15% (n = 320,000). inhibition, % at 11 µM; in the data active = inhibition above about 33%
# Target sequence (P03206 whole entry, looked up): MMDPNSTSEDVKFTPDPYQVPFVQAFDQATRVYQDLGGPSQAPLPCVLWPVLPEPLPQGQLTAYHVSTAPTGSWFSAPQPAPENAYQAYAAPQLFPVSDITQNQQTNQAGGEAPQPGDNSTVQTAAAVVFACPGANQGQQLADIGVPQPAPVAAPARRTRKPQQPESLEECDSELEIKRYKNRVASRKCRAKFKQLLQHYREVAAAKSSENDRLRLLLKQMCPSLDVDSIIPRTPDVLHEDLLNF
# PfGluPho conf: PfG6PD inhibition, single-dose confirmed. actives 34% (n = 2,400). AID 504753. inhibition, % at 20 µM. recombinant PfGluPho, NADPH-diaphorase-resazurin fluorescence. shares compounds with PfGluPho inh;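 active = inhibition of at least 50% at 20 µM in any single replicate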;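 also: 0% = DMSO with substrate and 100% = DMSO lacking glucose-6-phosphate substrate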
# Diaph ctr 10uM: inhibits diaphorase or oxidizes, flagging false PfG6PD hits; inhibition, % at 20 µM; actives 39% (n = 820); AID 504862; shares compounds with PfGluPho inh; diaphorase-coupled resazurin reduction, fluorescence, NADPH 10 uM;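 active = average inhibition reaching 50% or more with the compound at 20 µM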;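 also: resorufin red fluorescence formed as diaphorase reduces resazurin using NADPH; 0% = DMSO with enzyme and 100% = DMSO without enzyme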
# Diaphorase 30uM: diaphorase inhibition or oxidation at 30 uM NADPH; shares compounds with PfGluPho inh; Diaphorase/resazurin coupled assay, resorufin fluorescence; inhibition, % at 20 µM; actives 29% (n = 820); AID 504863;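 active = inhibition averaging 50% or more, tested at 20 µM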;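 also: 0% = DMSO with enzyme and 100% = DMSO wells lacking diaphorase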
# * = called active by the depositor; . = no result shown; ! = a repeat was not active.
SMILES,M18AAP inhibitor,Apaf1 inhib,PfGluPho inh,UBC13 polyUb,EBNA-1 inh,ZTA counter,PfGluPho conf,others
O=C(CBr)c1ccc([N+](=O)[O-])c(CS(=O)(=O)c2ccc(Cl)cc2)c1,6,14,80*,-18,-14,-20,74*,Diaph ctr 10uM=30;Diaphorase 30uM=16
Cc1cccc(C)c1NC(=O)CNC(=O)CCCN1C(=O)c2cccc3cccc(c23)C1=O,.,15,-4,26,.,-22,.,
CC(C)(C)c1ccc(O)c(O)c1,.,1,81*,8,.,-1,72*,Diaph ctr 10uM=8;Diaphorase 30uM=2
COC1=C(OC)C(=O)C(Sc2ccc3ccccc3c2)=CC1=O,.,.,128*,.,.,.,106*,Diaph ctr 10uM=82*;Diaphorase 30uM=38
COc1ccccc1NS(=O)(=O)c1cc(NC(=O)CNC(=O)c2ccccc2)ccc1C,-8,7,-25,4,7,9,.,
COc1cccc(N2C(=O)Nc3ccc(Br)cc3C2(O)C(=O)NCCCOC(C)C)c1 (stereo unspecified),-2,-5,0,4,-2,1,.,
NS(=O)(=O)c1ccc(CCNC(=O)C2CCN(C(=O)Nc3ccccc3)CC2)cc1,.,-1,-9,8,.,.,.,
O=C(O)c1cc2c(cn1)[nH]c1ccccc12,1,-1,-5,-15,-9,-9,.,
CCOC(=O)Cc1csc(NC(=O)CSc2nc3sc(C(=O)O)c(C)c3c(=O)[nH]2)n1,-1,-2,-28,-3,-1,-14,.,
O=C(COC(=O)c1ccccc1C(=O)c1ccc(Cl)cc1)NCc1ccccc1,1,8,81*,3,8,-16,45,
C/C(=N\Nc1cccc([N+](=O)[O-])c1)c1cc(F)ccc1O,-4,-2,84*,-10,-4,2,16,
Cc1nc(N2CCCCC2)[nH]c(=O)c1CN(C)N=O,.,.,-29,.,.,.,.,
COc1cc(/C=N/O)cc(Br)c1OCc1ccc(Cl)cc1,7,22,81*,1,-2,9,11,
O=CNc1ccc2c3c(cccc13)-c1ccccc1-2,.,.,104*,.,.,.,18,
Cc1cccn2c(=O)c3cc(C(=O)NC4CCCC4)c(=N)n(C4CCCC4)c3nc12,0,8,82*,4,13,20,23,
CC(=O)Nc1ccc(C(=O)Nc2nc(-c3cccnc3)cs2)cc1,22,-8,60*,4,-5,15,2,
Cc1onc(-c2c(Cl)cccc2Cl)c1C(=O)c1ccccc1,-11,3,12,-5,0,-8,.,
NC(=S)NN=Cc1c[nH]c2nccnc12,.,.,76*,.,.,.,17,
COc1cc(-c2csc(C)n2)ccc1O,5,1,-10,-8,-5,-5,.,
CCN(CC)c1ccc(C(=O)N2CCN(Cc3ccccc3)CC2)cc1,3,21,-1,-8,-6,-12,.,
FC(F)(F)c1cccc(-c2nc3nc(Cl)c(Cl)nc3[nH]2)c1,-8,8,102*,-10,-10,3,76*,Diaph ctr 10uM=77*;Diaphorase 30uM=57*
COc1cc(N=c2ssnc2Cl)c(OC)cc1Cl,29*,5,105*!,12,-9,-15,64*,Diaph ctr 10uM=-15;Diaphorase 30uM=-18
CCCc1cc(=O)[nH]c(SCC(=O)NC2CCCc3ccccc32)n1 (stereo unspecified),1,-16,64*,15,10,1,29,
CC1CCN(CCNC(=O)C2CCCN(c3ncnc4c3nc3n4CCCCC3)C2)CC1 (stereo unspecified),-14,4,10,14,-8,-7,.,
Cn1c(C(=O)Nc2ccc3c(c2)OCO3)cc2sccc21,5,9,81*,-5,7,-11,22,
SMILES,M18AAP inhibitor,Apaf1 inhib,PfGluPho inh,UBC13 polyUb,EBNA-1 inh,ZTA counter,PfGluPho conf,others
CC1CCc2[nH]c3ccc(C(=O)N(C)CC(=O)Nc4ccccc4Cl)cc3c2C1 (stereo unspecified),.,16,60*,4,.,.,24,
COc1cc(-c2nc(C(=O)NCC3CCCO3)cc3c2[nH]c2ccccc23)cc(OC)c1OC (stereo unspecified),6,0,33,13,-17,-11,.,
O=C(NNC(=O)c1cc(S(=O)(=O)N2CCOCC2)ccc1Cl)c1ccc(F)cc1,.,.,0,.,.,.,.,
Cc1cc([N+](=O)[O-])nn1CCCC(=O)Nc1sc2c(c1C(N)=O)CCCC2,9,0,67*,-19,-11,10,32,
CCn1c(/C=C/c2c(C)n(CC)c3ccccc23)nc2ccccc2c1=O,1,8,0,11,0,2,.,
CCOC(=O)c1cc(C)[nH]c(=S)c1C#N,-65,9,74*,-8,5,-8,46,
COc1ccc(Nc2nnc(SCc3cc(=O)n4ccsc4n3)s2)cc1,10,15,82*,10,-11,-7,47,
CCOc1ccc(C2Nc3cccc4cccc(c34)N2)cc1OC,1,22,54,-34,-7,-5,.,
O=C(c1cc(-c2ccc(Cl)cc2)n(-c2cc(Cl)ccc2Cl)n1)N1CCOCC1,0,18,78*,2,3,-3,35,
CC(=O)Nc1ccc(NC(=O)c2c(-c3ccccc3Cl)noc2C)cc1,3,-3,-10,5,9,14,.,
N#Cc1ccc2sn(-c3ccccc3)c(=O)c2c1,.,.,126*,.,.,.,107*,Diaph ctr 10uM=-11;Diaphorase 30uM=8
CC(C)(C)NC(=O)C(OC(=O)c1cccs1)c1ccc(F)cc1 (stereo unspecified),-1,-1,-5,8,-2,-14,.,
CCN(CC)C(=O)c1cc(-c2ccc3c(c2)OCO3)on1,0,-1,1,2,-10,-5,.,
O=C1c2cccc(O)c2C(=O)c2c(O)cccc21,18,1,.,-60,9,12,.,
c1ccc(-c2nnc(SCCC3OCCCO3)o2)cc1,2,10,6,-18,6,7,.,
COc1ccc(OC)c(N=c2ssnc2Cl)c1,19,23,82*,-3,3,-1,30,
O=C(/C=C/c1cccs1)Nc1nc(-c2ccccc2)cs1,-2,10,9,-1,-6,-15,.,
